Screening data (PubChem BioAssay)
Rev-erbA mod: modulates human Rev-erb alpha binding to DNA; P20393; Rev-erbα–FITC-DNA binding, fluorescence polarization, 90 min; activity, % at 10 µM; 370,000 tested, 0.79% active; AID 1259318;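 active = activity above about 14%, limit read from the data; passing the limit was not always enough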;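 also: 0% = DMSO wells with 35 nM protein and 100% = DMSO wells with 750 nM protein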
Target sequence (P20393 whole entry, looked up): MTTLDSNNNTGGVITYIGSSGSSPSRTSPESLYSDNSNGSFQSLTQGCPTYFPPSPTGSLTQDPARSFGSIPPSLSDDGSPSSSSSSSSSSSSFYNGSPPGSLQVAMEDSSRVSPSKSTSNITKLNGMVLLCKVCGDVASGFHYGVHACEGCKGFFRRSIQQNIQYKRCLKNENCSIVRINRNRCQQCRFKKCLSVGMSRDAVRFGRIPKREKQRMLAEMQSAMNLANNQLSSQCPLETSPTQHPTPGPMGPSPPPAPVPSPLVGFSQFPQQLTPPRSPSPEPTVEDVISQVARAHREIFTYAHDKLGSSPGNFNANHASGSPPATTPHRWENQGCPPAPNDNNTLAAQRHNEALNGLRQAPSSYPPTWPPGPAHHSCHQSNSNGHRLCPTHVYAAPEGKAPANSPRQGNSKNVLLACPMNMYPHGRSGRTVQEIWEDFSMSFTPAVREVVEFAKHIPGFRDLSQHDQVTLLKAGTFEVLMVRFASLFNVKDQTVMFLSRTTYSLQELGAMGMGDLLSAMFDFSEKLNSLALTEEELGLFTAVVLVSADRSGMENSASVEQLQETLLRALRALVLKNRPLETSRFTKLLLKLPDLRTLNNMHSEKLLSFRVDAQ
NR2E3 ag-1: agonists of human NR2E3 nuclear receptor | inhibition of corepressor binding, % at 3.98 µM | 360,000 tested, 0.35% active | CHO-S Gal4-NCOR/VP16-NR2E3 two-hybrid, luciferase | AID 602229 | Q9Y5X4;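 active = inhibition above the mean of all tested compounds plus 3 SD, cut at about 70% in these data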;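 also: 0% = DMSO with NR2E3 transfected cells and 100% = cells lacking NR2E3 construct; higher means lower luciferase signal from less NR2E3 corepressor binding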
Neddylation inh: cullin neddylation inhibition; P61081+Q13564; TR-FRET cullin neddylation, biochemical; calls only at 25 µM; 360,000 tested, 0.58% active; AID 651699; in the data active = inhibition above about 36%
PG9 binder: small molecules binding HIV-1 gp120 antibody PG9; 360,000 tested, 0.43% active; AID 624416; TR-FRET gp120-PG9 antibody binding; inhibition, % at 6.7 µM; in the data active = inhibition above about 8.5%
NR2E3 ag-2: activates human photoreceptor nuclear receptor NR2E3 | inhibition of corepressor binding, % at 4.78 µM | Q9Y5X4 | GST-NR2E3/biotin-RetCOR TR-FRET, 1536-well | 320,000 tested, 0.12% active;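 active = percent inhibition above the cutoff of mean plus 3 SD of all tested compounds, set per screening campaign, cut at about 20% in these data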;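 also: 0% = DMSO wells and 100% = biotin wells as full block of FRET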
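Format: 1536-well format; test system: GST-NR2E3 and biotin-RetCOR proteins; read-out basis: percent inhibition of TR-FRET ratio; timing: 5 h incubation at 4 °C; detection: time-resolved FRET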
NR2E3 ag confirm: confirmation of human NR2E3 agonists. shares compounds with NR2E3 ag-1. CHO-S mammalian two-hybrid NR2E3-NCOR, luciferase luminescence. inhibition, % at 3.98 µM. 2,300 tested, 51% active. AID 624378;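 active = average inhibition above a cutoff equal to the mean inhibition of all tested compounds plus one SD, cut at about 70% in these data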;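 also: 0% = DMSO in NR2E3 cells and 100% = DMSO in cells lacking NR2E3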
VP16 counter: reduces GAL4-VP16 reporter signal in NR2E3 counterscreen; 2,300 tested, 29% active; CHO-S GAL4-VP16 luciferase reporter, luminescence; shares compounds with NR2E3 ag-1; inhibition, % at 3.98 µM;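 active = mean inhibition above a cutoff equal to the average over all tested compounds plus one standard deviation, cut at about 70% in these data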;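 also: luciferase from a UAS reporter driven by GAL4-VP16 transactivation; 0% = DMSO with VP16-transfected cells and 100% = DMSO with cells lacking VP16; higher means less reporter light so more repression of VP16 activity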
An asterisk follows results filed as active; i = inactive; x = no result shown. In the library only some 2% were active in any assay of this set; here they are far more common.

SMILES | Rev-erbA mod | NR2E3 ag-1 | Neddylation inh | PG9 binder | NR2E3 ag-2 | NR2E3 ag confirm | VP16 counter
CCCN1CNc2c(c(=O)[nH]c(=S)n2CCc2cccc(Cl)c2Cl)C1 | 3 | x | x | x | x | x | x
Cc1ccc(NS(=O)(=O)c2ccc(-c3cnc(C4CC4)o3)cc2)c(C)c1 | 7 | 79* | i | 0 | 2 | 56 | 34
CC(c1cc(F)ccc1O)c1c[nH]c2ccccc12 (centres undefined) | 4 | x | x | x | x | x | x
N#CC1(C(N)=O)OC12CCS(=O)(=O)c1ccccc12 (centres undefined) | -3 | 10 | i | -4 | x | x | x
Cc1ccc2sc(N3CCN(C(=O)C4=COCCO4)CC3)nc2c1C | -7 | 59 | i | 1 | -1 | 60 | 38
CC(=O)N1CCc2cc(S(=O)(=O)N3CCc4ccccc4C3)ccc21 | 1 | 17 | i | -1 | 2 | x | x
CCOC(=O)C1=C(C(C)=O)C(c2cccnc2)C(C#N)=C(N)O1 (centres undefined) | -8 | -5 | i | -1 | -6 | x | x
Cc1cccc(Cc2cnc(N3C(=N)SC(C)C3=O)s2)c1 (centres undefined) | -8 | 103* | i | 1 | 0 | 99* | 21
COc1ccc(-c2nc3c(C)cc(Br)cn3c2Cc2cccc(Cl)c2)cc1OC | 5 | -23 | i | 4 | x | x | x
COc1ccccc1C(=O)N1CCN(C(=O)[C@H]2O[C@@H](n3cnc(C(N)=O)n3)[C@H](O)[C@@H]2O)CC1 | 6 | x | x | -2 | x | x | x
O=C(O)CN1C(=O)/C(=C\C(Br)=C\c2ccccc2)SC1=S | -1 | 3 | i | 0 | 3 | x | x
Fc1ccc2cc(C3=CCCCC3)ncc2c1 | -3 | x | x | -1 | x | x | x
CCNC(=O)C1(C)CCCN(C(=O)c2nc(C)oc2C)C1 (centres undefined) | -3 | 14 | i | -1 | x | x | x
CC(=O)c1c(O)cc(O)c(C(C)=O)c1O | x | 80* | i | x | 3 | 85* | 34
COC1=CC(=O)c2c(ccc3ncnc(N)c23)C1=O | 1 | 102* | i | -10 | x | 101* | 101*
Cc1ccnc(SCC(=O)Nc2sc3c(c2C#N)CCCC3)n1 | -5 | 85* | i | 2 | 2 | 92* | 85*
CN(C)c1ccc(Nc2nc(N)c3ccccc3n2)cc1 | -4 | -174 | i | -21 | -13 | x | x
CCCN(CCC)C(=O)C(CCC(=O)OCCCN1CCN(CCOC(=O)Cc2c(C)n(C(=O)c3ccc(Cl)cc3)c3ccc(OC)cc23)CC1)NC(=O)c1ccccc1 (centres undefined) | 6 | x | x | x | x | x | x
Cn1nc(C(C)(C)C)cc1C(=O)NCc1ccc(N2CCCC2=O)cc1 | -4 | 92* | i | 0 | 2 | 96* | 87*
COc1cc(OC)c(NC(=O)c2sc3ncn(CC(=O)N4CCN(c5ccccn5)CC4)c(=O)c3c2C)cc1Cl | 22 | 5 | i | 9 | -2 | x | x
C=CCOc1ccccc1CNc1ccc2c(c1)OCCO2 | x | 49 | i | x | -3 | 49 | -8
Cc1ccc2sc(C)cc(=O)c2c1 | 2 | -25 | i | 2 | x | x | x
CCC12CCCN3CCc4c(n(c5ccccc45)C(O)(C(=O)OC)C1)C32 (centres undefined) | -5 | -36 | i | -4 | 2 | x | x
O=C(O)c1ccccc1C(=O)Nc1cccc([N+](=O)[O-])c1 | 0 | -45 | i | 0 | 1 | x | x
Cc1ccc([C@@H]2CC=C(C(=O)O)[C@H](c3ccc(C(C)(C)C)cc3)N2S(=O)(=O)c2ccc(C)cc2)cc1 | -8 | 98* | i | -1 | x | 88* | 41
O=C1NC[C@@H](CCCCN2C[C@H](Cc3ccc(O)cc3)N(CC3CCCCC3)C(=O)C2=O)N(Cc2ccccc2)C1=O | -10 | -23 | i | 1 | x | x | x
